According to ChEMBL document CHEMBL3112586, “Synthesis of neolignans as microtubule stabilisers” (Bioorg Med Chem, 2014):
Calls of active or inactive are those of the source. The calls are words filed in the database; no cut-off is given here.

Assays:
Tubulin (Homo sapiens) [1] = target: T1, Tubulin (Homo sapiens) (UniProt P68371+Q9H4B7+P0DPH7+P68366+Q13509+Q71U36+P04350+Q3ZCM7+P07437+P68363+Q9BQE3+Q6PEY2+Q13885+Q9BVA1+Q9BUF5); experiment: Induction of tubulin polymerization (unknown origin) at 10 to 40 uM measured every min for 1 hr in presence of PDT; assay type: protein-complex assay
In short: (§1)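 Tubulin 3 mg/mL in 80 mM PIPES pH 6.9, 2 mM MgCl2, 0.5 mM EGTA, 1 mM GTP, 15% glycerol at 37 °C with test compounds at varied concentrations; turbidity at 340 nm read every min for 1 h; podophyllotoxin inhibitor and paclitaxel stabiliser references, DMSO negative control.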

Tubulin (Homo sapiens) [2] = target: T1, Tubulin (Homo sapiens); experiment: Induction of tubulin polymerization (unknown origin) at 10 to 40 uM measured every min for 1 hr; assay type: protein-complex assay; in short: as §1
MDA-MB-231 = experiment: Cell cycle arrest in human MDA-MB-231 cells assessed as increase in sub-diploid population after 24 hrs by propidium iodide staining-based FACS analysis; assay type: functional
In short: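 MDA-MB-231 grown in DMEM with 10% FBS at 37 °C, 5% CO2; 24 h treatment, then cold-PBS wash, 2 × 10⁶ cells/ml, absolute-ethanol fixation, RNase A, propidium iodide 50 µg/mL for 30 min at room temperature; flow cytometric DNA content, sub-diploid fraction scored.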

MCF7 [3] = experiment: Cell cycle arrest in human MCF7 cells assessed as accumulation at G1 phase at 5 to 30 uM after 24 hrs by propidium iodide staining-based FACS analysis; assay type: functional
In short: (§2)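 MCF-7 in DMEM, 10% FBS, 37 °C, 5% CO2; treated 24 h, harvested, washed cold PBS, resuspended 2 × 10⁶ cells/ml, fixed absolute ethanol, RNase A treated, propidium iodide (50 µg/mL) 30 min room temperature; DNA content by flow cytometry; phase distribution versus untreated control.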

MCF7 [4] = experiment: Cell cycle arrest in human MCF7 cells assessed as increase in sub-diploid population after 24 hrs by propidium iodide staining-based FACS analysis; assay type: functional; in short: as §2
HEK293 = experiment: Cytotoxicity against human HEK293 cells after 24 hrs by MTT assay; assay type: cell-based; conditions: HEK293, 24 h
In short: (§3)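 Cells in DMEM, 10% FBS, 37 °C, 5% CO2, plated and incubated 24 h; compounds diluted in phenol-red-free DMEM with 0.5% FBS, vehicle control; after exposure, MTT (5 mg/mL stock) added 3 h, formazan dissolved in DMSO, absorbance 570 nm; IC50 derived; podophyllotoxin and tamoxifen positive controls.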

MCF7 [5] = experiment: Cytotoxicity against human MCF7 cells after 72 hrs by MTT assay; assay type: functional, cell-based; conditions: MCF7, 72 h; in short: as §3
Mus musculus [6] = experiment: Toxicity in Swiss albino mouse assessed as change in basophil count at 5 to 1000 mg/kg, po relative to control; assay type: organism-based; design: dose 5-1000 mg/kg, route oral; conditions: in vivo
Mus musculus [7] = experiment: Toxicity in Swiss albino mouse assessed as change in monocyte count at 5 to 1000 mg/kg, po relative to control; assay type: organism-based; design: dose 5-1000 mg/kg, route oral; conditions: in vivo
Mus musculus [8] = experiment: Toxicity in Swiss albino mouse assessed as change in lymphocyte count at 5 to 1000 mg/kg, po relative to control; assay type: organism-based; design: dose 5-1000 mg/kg, route oral; conditions: in vivo
Mus musculus [9] = experiment: Toxicity in Swiss albino mouse assessed as absolute spleen weight at 5 to 1000 mg/kg, po relative to control; assay type: organism-based; design: dose 5-1000 mg/kg, route oral; conditions: in vivo
Mus musculus [10] = experiment: Toxicity in Swiss albino mouse assessed as absolute kidney weight at 5 to 1000 mg/kg, po relative to control; assay type: organism-based; design: dose 5-1000 mg/kg, route oral; conditions: in vivo
Mus musculus [11] = experiment: Toxicity in Swiss albino mouse assessed as absolute lungs weight at 5 to 1000 mg/kg, po relative to control; assay type: organism-based; design: dose 5-1000 mg/kg, route oral; conditions: in vivo
Mus musculus [12] = experiment: Toxicity in Swiss albino mouse assessed as relative lungs weight at 5 to 1000 mg/kg, po relative to control; assay type: organism-based; design: dose 5-1000 mg/kg, route oral; conditions: in vivo
In short: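 One oral dose (5–1000 mg/kg; DMSO then 0.7% carboxymethyl cellulose vehicle; controls vehicle-only) was given to groups of 6 mice (3 male, 3 female). On day 7 the animals were sacrificed and necropsied for gross pathology. Absolute and relative weights of vital organs were recorded and compared with control.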

Mus musculus [13] = experiment: Toxicity in Swiss albino mouse assessed as mortality up to 1000 mg/kg, po; assay type: organism-based; design: dose 1000 mg/kg, route oral; conditions: in vivo
In short: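 Acute oral toxicity per OECD guideline 423. Mice of 20–25 g, 3 male and 3 female per group (n = 6), acclimatised 7 days. Single oral dose of 5, 50, 300 or 1000 mg/kg in DMSO suspended in 0.7% carboxymethyl cellulose; controls got vehicle only. Mortality and clinical signs checked hourly on the dosing day, then daily. On day 7: body weight, haematology, serum biochemistry, necropsy and organ weights.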

Mus musculus [14] = experiment: Toxicity in Swiss albino mouse assessed as change in cholesterol level at 50 mg/kg, po (reference value: 81.64 +/- 4.26 mg/dL); assay type: organism-based; design: dose 50 mg/kg, route oral; conditions: in vivo
Mus musculus [15] = experiment: Toxicity in Swiss albino mouse assessed as change in cholesterol level at 5 mg/kg, po (reference value: 81.64 +/- 4.26 mg/dL); assay type: organism-based; design: dose 5 mg/kg, route oral; conditions: in vivo
Mus musculus [16] = experiment: Toxicity in Swiss albino mouse assessed as change in serum protein level at 1000 mg/kg, po (reference value: 1.11 +/- 0.14 mg/ml); assay type: organism-based; design: dose 1000 mg/kg, route oral; conditions: in vivo
Mus musculus [17] = experiment: Toxicity in Swiss albino mouse assessed as change in serum protein level at 300 mg/kg, po (reference value: 1.11 +/- 0.14 mg/ml); assay type: organism-based; design: dose 300 mg/kg, route oral; conditions: in vivo
Mus musculus [18] = experiment: Toxicity in Swiss albino mouse assessed as change in serum protein level at 50 mg/kg, po (reference value: 1.11 +/- 0.14 mg/ml); assay type: organism-based; design: dose 50 mg/kg, route oral; conditions: in vivo
Mus musculus [19] = experiment: Toxicity in Swiss albino mouse assessed as change in triglyceride level at 1000 mg/kg, po (reference value: 121.45 +/- 24.02 mg/dL); assay type: organism-based; design: dose 1000 mg/kg, route oral; conditions: in vivo
Mus musculus [20] = experiment: Toxicity in Swiss albino mouse assessed as change in triglyceride level at 50 mg/kg, po (reference value: 121.45 +/- 24.02 mg/dL); assay type: organism-based; design: dose 50 mg/kg, route oral; conditions: in vivo
Mus musculus [21] = experiment: Toxicity in Swiss albino mouse assessed as change in creatinine level at 1000 mg/kg, po (reference value: 0.63 +/- 0.18 mg/dL); assay type: organism-based; design: dose 1000 mg/kg, route oral; conditions: in vivo
Mus musculus [22] = experiment: Toxicity in Swiss albino mouse assessed as change in creatinine level at 300 mg/kg, po (reference value: 0.63 +/- 0.18 mg/dL); assay type: organism-based; design: dose 300 mg/kg, route oral; conditions: in vivo
Mus musculus [23] = experiment: Toxicity in Swiss albino mouse assessed as change in albumin level at 1000 mg/kg, po (reference value: 3.35 +/- 0.51 g/dL); assay type: organism-based; design: dose 1000 mg/kg, route oral; conditions: in vivo
Mus musculus [24] = experiment: Toxicity in Swiss albino mouse assessed as change in albumin level at 300 mg/kg, po (reference value: 3.35 +/- 0.51 g/dL); assay type: organism-based; design: dose 300 mg/kg, route oral; conditions: in vivo
Mus musculus [25] = experiment: Toxicity in Swiss albino mouse assessed as change in SGPT level at 300 mg/kg, po (reference value: 12.28 +/- 3.73 U/L); assay type: organism-based; design: dose 300 mg/kg, route oral; conditions: in vivo
Mus musculus [26] = experiment: Toxicity in Swiss albino mouse assessed as change in ALKP level at 5 mg/kg, po (reference value: 218.67 +/- 12.43 U/L); assay type: organism-based; design: dose 5 mg/kg, route oral; conditions: in vivo
Mus musculus [27] = experiment: Toxicity in Swiss albino mouse assessed as change in WBC count at 50 mg/kg, po (reference value: 14.2 +/- 7.49 X 10^3/mm'3); assay type: organism-based; design: dose 50 mg/kg, route oral; conditions: in vivo
Mus musculus [28] = experiment: Toxicity in Swiss albino mouse assessed as change in body weight at 50 mg/kg, po (reference value: 24.5 +/- 0.76 g); assay type: organism-based; design: dose 50 mg/kg, route oral; conditions: in vivo

Structure (SMILES): CCOC(=O)/C=C/c1ccc(O)c(/C(=C/c2ccc(O)cc2)C(=O)OCC)c1
- Activity (Tubulin (Homo sapiens) [1]): inactive
- Activity (Tubulin (Homo sapiens) [2]): Active
- Activity (MDA-MB-231): Dose-dependent effect
- Activity (MCF7 [3]): inactive
- Activity (MCF7 [4]): Dose-dependent effect
- IC50 (HEK293): 12 µM
- IC50 (MCF7 [5]): 3.27 µM
- Activity (Mus musculus [6]): Non-toxic
- Activity (Mus musculus [7]): Non-toxic
- Activity (Mus musculus [8]): Non-toxic
- Activity (Mus musculus [9]): Non-toxic
- Activity (Mus musculus [10]): Non-toxic
- Activity (Mus musculus [11]): Non-toxic
- Activity (Mus musculus [12]): Non-toxic
- Activity (Mus musculus [13]): Non-toxic
- Activity (Mus musculus [14]): 58.62 mg/dL
- Activity (Mus musculus [15]): 75.94 mg/dL
- Activity (Mus musculus [16]): 1.02 mg/mL
- Activity (Mus musculus [17]): 0.92 mg/mL
- Activity (Mus musculus [18]): 0.94 mg/mL
- Activity (Mus musculus [19]): 156.83 mg/dL
- Activity (Mus musculus [20]): 147.23 mg/dL
- Activity (Mus musculus [21]): 1.87 mg/dL
- Activity (Mus musculus [22]): 0.79 mg/dL
- Activity (Mus musculus [23]): 3.86 g/dL
- Activity (Mus musculus [24]): 2.59 g/dL
- Activity (Mus musculus [25]): 15.56 U/L
- Activity (Mus musculus [26]): 227.47 U/L
- Activity (Mus musculus [27]): 14.7 ×10³ /mm3
- Activity (Mus musculus [28]): 24.83 g
